An excerpt weighted towards active compounds, which were near 4.5% of everything screened.
UPR XBP1 act = adaptive UPR (XBP1) activation | CHO-XBP1 luciferase reporter, IRE1-XBP1 UPR activation, luminescence; percent of tunicamycin response, DMSO as zero | activation, % at 20 µM | 330,000 tested, 0.33% active | AID 463104;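 active means versus positive control, 20 µM dose yields 30% or more activation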
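assay system = CHO-XBP1 luciferase reporter cells | amount = 1000 cells/well | buffer or medium = F12 plus 10% FBS | compound dosing = single point, 20 µM final compound, 1% DMSO | incubation = 16-18 h cell attachment at 37 °C, then 6 h compound exposure | detection = Steady-Glo luminescence read | controls = tunicamycin 10 µg/mL and vehicle-only wells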
UPR CHOP act = apoptotic UPR (CHOP) activation; 330,000 tested, 0.34% active; CHO-CHOP luciferase reporter, luminescence; percent of tunicamycin response over DMSO baseline; activation, % at 10 µM;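 active means at 10 µM dose, activation of 40% or more, normalized to positive control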
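System: CHO-CHOP luciferase reporter cell line | Buffer or medium: F12 medium containing 10% fetal bovine serum | Doses: One dose, 10 µM in 0.5% DMSO | Times: 6 h compound exposure at 37 °C after overnight seeding | Signal: Luciferase luminescence | Read-out: % activation vs tunicamycin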
M18AAP inhibitor = PfM18AAP enzyme inhibition; recombinant PfM18AAP, H-Glu-NHMec fluorogenic cleavage; inhibition, % at 7.35 µM; 290,000 tested, 1.2% active;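 active means inhibition above the campaign mean inhibition over all tested compounds plus 3 SD, cut at about 28% in these data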
CHOP inh = blocks CHOP induction under ER stress | CHO-K1 CHOP-promoter luciferase, tunicamycin-induced, 15-18 h | inhibition, % at 10 µM | 220,000 tested, 3.8% active | AID 2732;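 active means compounds that reduced the stress-induced luciferase reporter signal by more than about 70% of percent inhibition, limit read from the data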
p97 inhibitor = inhibitors of human p97 ATPase; inhibition, % at 8 µM; P55072; recombinant p97 ATPase, Kinase-Glo ATP luminescence, 3 h; 220,000 tested, 0.42% active; in the data active means inhibition above about 15%
Target sequence (P55072 whole entry, looked up): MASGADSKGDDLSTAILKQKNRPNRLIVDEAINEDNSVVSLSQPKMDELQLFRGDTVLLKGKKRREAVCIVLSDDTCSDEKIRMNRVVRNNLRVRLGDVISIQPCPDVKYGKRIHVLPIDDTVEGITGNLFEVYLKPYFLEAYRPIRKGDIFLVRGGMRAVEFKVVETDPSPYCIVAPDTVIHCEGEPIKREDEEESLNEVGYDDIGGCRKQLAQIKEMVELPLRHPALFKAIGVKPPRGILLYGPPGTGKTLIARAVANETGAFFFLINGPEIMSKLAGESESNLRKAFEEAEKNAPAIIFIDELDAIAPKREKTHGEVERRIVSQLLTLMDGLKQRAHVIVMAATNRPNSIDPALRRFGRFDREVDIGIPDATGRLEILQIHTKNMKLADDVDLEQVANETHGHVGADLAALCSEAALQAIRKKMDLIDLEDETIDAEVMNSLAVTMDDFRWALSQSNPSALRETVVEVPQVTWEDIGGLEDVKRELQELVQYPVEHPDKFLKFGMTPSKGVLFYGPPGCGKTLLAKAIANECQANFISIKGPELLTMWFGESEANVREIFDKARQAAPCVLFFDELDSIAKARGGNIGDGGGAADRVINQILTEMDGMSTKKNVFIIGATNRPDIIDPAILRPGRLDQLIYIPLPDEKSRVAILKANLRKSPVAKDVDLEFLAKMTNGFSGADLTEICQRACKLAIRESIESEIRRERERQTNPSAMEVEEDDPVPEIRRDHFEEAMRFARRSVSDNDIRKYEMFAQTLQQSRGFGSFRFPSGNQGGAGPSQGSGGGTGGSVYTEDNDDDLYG
NS3 helicase inh = inhibitors of Hepatitis C virus NS3 helicase; NS3 helicase DNA unwinding, Cy5 molecular beacon fluorescence; inhibition, % at 10.9 µM; 290,000 tested, 0.56% active; AID 1800;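 active means inhibition above the mean of all tested compounds plus 3 SD, set per campaign, cut at about 35% in these data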
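System: NS3 helicase fragment of HCV / Schedule: 1 h at 25 °C / Control set: DMSO alone as 0% and 110 µM thioflavine S as 100% / Reagent: Cy5/quencher beacon DNA duplex and ATP to start / Technique: Cy5 fluorescence / Replication: singlicate / Evaluation: % inhibition of end-to-start signal ratio versus controls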
p97 confirm = confirmation of human p97 ATPase inhibitors | AID 1517 | 760 tested, 44% active | shares compounds with p97 inhibitor | inhibition, % at 8 µM | recombinant p97 ATPase, Kinase-Glo ATP luminescence;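 active means percent inhibition of p97 ATPase above a set limit, the primary screen's mean plus 3 SD, cut at about 15% in these data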
A number is an active result; . = inactive; / = no result shown.

SMILES | UPR XBP1 act | UPR CHOP act | M18AAP inhibitor | CHOP inh | p97 inhibitor | NS3 helicase inh | others
O=C1Nc2cc3c(cc2C1=O)sc1ccccc13 | . | . | . | . | . | .
O=S(=O)(c1ccc2c(c1)OCCO2)N1CCC(n2nnc3cc(C(F)(F)F)ccc32)CC1 | . | . | . | 70 | . | .
Cc1ccc(S(=O)(=O)CCC(=O)c2ccc(O)cc2O)cc1 | . | . | . | . | 16 | . | p97 confirm=21
O=C(CSCc1ccc(Br)cc1)Nc1ccc(S(=O)(=O)N2CCOCC2)cc1 | . | . | . | . | . | .
Cc1cccc2sc(NC(=O)c3cccc(S(=O)(=O)N4CCc5ccccc54)c3)nc12 | . | . | . | . | . | .
O=[N+]([O-])c1nn(-c2ccc3c(c2)OCCO3)n(O)c1=NC1CCCCC1 | . | . | . | 87 | . | .
COC(=O)C1=C(CSCc2ccccc2)NC(=O)NC1c1cc(C)ccc1C (configuration not stated) | . | . | . | . | . | .
Cc1cc(C2=NNC(=NCCc3ccccc3)SC2)c(C)n1-c1c(C)n(C)n(-c2ccccc2)c1=O | . | . | . | . | 16.1 | . | p97 confirm=.
Cc1cc2c(N)cccc2nn1 | . | . | . | . | 32 | . | p97 confirm=.
COc1ccc(NS(=O)(=O)c2cc(NC(=O)c3ccc(=O)[nH]n3)ccc2N2CCOCC2)cc1 | . | . | / | / | / | /
CCCNc1c(NS(=O)(=O)c2c(F)c(F)c(F)c(F)c2F)c(=O)oc2ccccc12 | . | . | . | / | / | .
COc1ccc(C(=O)COC(=O)CN2C(=O)C3C4CCC(C4)C3C2=O)cc1 (configuration not stated) | . | . | . | / | / | .
CCOC(=O)c1c(N)n(CCOC(=O)c2cccs2)c2nc3ccccc3nc12 | . | . | . | . | 21 | . | p97 confirm=.
COc1ccccc1C(c1nnnn1C(C)C)N1CCN(C(=O)c2ccco2)CC1 (configuration not stated) | . | . | . | / | / | .
Cc1cc(C)c(CNC(=O)c2cc(C3CC3)nc3c2cnn3C(C)C)c(=O)[nH]1 | . | . | / | / | / | /
C(=N\Nc1nc2ccccc2[nH]1)/c1c[nH]c2ccccc12 | . | . | . | . | 15 | . | p97 confirm=.
NC(=O)NNC(=S)Nc1cccc2ccccc12 | . | . | 50 | . | . | .
CC1CCN(C(=O)c2ccccc2NS(=O)(=O)c2ccccc2)CC1 | . | . | . | / | / | .
N#C/C(=C(/O)CCl)c1nc(-c2ccccc2)cs1 | . | . | . | . | 40 | . | p97 confirm=38
Cc1cc(C)cc(NC(=O)c2ccc(NC3=NC4CS(=O)(=O)CC4S3)cc2)c1 (configuration not stated) | . | . | . | / | / | .
CSCCC(C(=O)N(C)CC(=O)Nc1cccc(F)c1)N1C(=O)c2ccccc2C1=O (configuration not stated) | . | . | / | / | / | /
c1cncc(-c2nc(NCc3ccc4c(c3)OCO4)c3ccccc3n2)c1 | . | . | . | . | 17.3 | . | p97 confirm=20.6
CC(C)c1nc2sc3c(=O)[nH]cnc3c2c2c1CCCC2 | . | . | . | . | 15.8 | . | p97 confirm=19.9
OCC(CO)(CO)N=Cc1c(O)ccc2ccccc12 | . | . | . | . | 29 | . | p97 confirm=.
CCOC(=O)c1c(NC(=O)CSc2c[nH]c3ccccc23)sc2c1CCC2 | . | . | . | . | . | .
SMILES | UPR XBP1 act | UPR CHOP act | M18AAP inhibitor | CHOP inh | p97 inhibitor | NS3 helicase inh | others
O=C(CN1C(=O)NC2(CCOc3ccccc32)C1=O)NCC(F)(F)F (configuration not stated) | . | . | . | / | / | .
COc1ccc(-n2c(C)cc(/C=C3/SC(=S)N(C)C3=O)c2C)cc1 | / | / | . | . | . | .
CCOC(=O)c1[nH]c2ccc(Br)cc2c1NC(=O)CCN1CCCC(C)C1 (configuration not stated) | . | . | . | . | 17 | . | p97 confirm=.
CC(=O)c1ccc(NC(=O)C(C)OC(=O)c2ccc(Br)o2)cc1 (configuration not stated) | . | . | / | / | / | /
COc1cc(/C=C2\C(=O)N(CCC#N)N=C2C)ccc1OCC(=O)Nc1ccccc1 | . | . | . | . | 28.5 | . | p97 confirm=.
CCN(CC)C(=O)c1ccc(COc2ccccc2Cl)cc1 | . | . | . | . | 15 | . | p97 confirm=.
CN(C)S(=O)(=O)c1cc(NC(=O)COC(=O)CC2Sc3ccccc3NC2=O)ccc1Cl (configuration not stated) | . | . | / | / | / | /
COc1ccc2c(c1)-c1c(ssc1=S)C(C)(C)N2 | . | . | . | . | . | .
CN1C(=O)S/C(=C/c2ccc(OCc3cccc(C(=O)O)c3)cc2)C1=O | . | . | . | / | / | .
Cc1ccccc1/C=C/C1=NCCN1 | . | . | / | 99 | / | /
CCn1c2ccccc2c2cc(NC(=O)CSc3nnc(-c4cccc(C)c4)o3)ccc21 | . | . | . | . | 15 | . | p97 confirm=24
COc1ccc(-c2noc(CCC(=O)N3CCN(c4cccc(F)c4)CC3)n2)cc1 | . | . | / | / | / | /
Cc1cc(C)n2c(Nc3ccc4c(c3)OCCO4)c(-c3ccc(C)o3)nc2n1 | . | . | . | . | . | .
Cc1ccc2nc(NC(=O)CN3C(=O)NC4(CCCCC4)C3=O)sc2c1 | . | . | / | / | / | /
Nc1cccc2nc3ccccc3cc12 | . | . | . | / | . | .
CSc1nsc(SCC(=O)Nc2ccccc2F)n1 | . | . | . | / | / | .
Cc1cc(NC(=O)CCCN2C(=O)/C(=C\c3cccs3)SC2=S)no1 | . | . | . | 70 | . | .
COc1ccc(C(=O)NCC2(c3ccc(OC)c(OC)c3)CCCC2)c(OC)c1 | . | . | . | / | / | .
COc1ccc(NC2=C(Cl)C(=O)N(c3ccccc3)C2=O)c(OC)c1 | . | . | . | . | 25 | . | p97 confirm=.
CC(C)(C)OC(=O)N1CCC(CNC(=O)c2cccs2)CC1 | . | . | . | . | . | .
CC(C)c1nc2sc3c(=S)nc[nH]c3c2c2c1CCC2 | . | . | . | . | 42.2 | . | p97 confirm=41.4
COc1ccc(-n2c(-c3ccc(Cl)cc3)c[nH]c2=S)cc1 | . | . | . | / | / | .
COC(=O)CCN(C1CCCCC1)S(=O)(=O)c1ccc(S(=O)(=O)NC2CCCCC2)cc1 | . | . | . | 74.8 | . | .
O=C(c1cc(Cl)ccc1O)N1CCN(S(=O)(=O)Cc2ccccc2)CC1 | . | . | / | / | / | /
Cc1cc(/C=C(/C#N)c2nc3ccccc3[nH]2)c(C)n1-c1cc(C(=O)O)cc(C(=O)O)c1 | . | . | . | . | 16.8 | . | p97 confirm=.
Nc1cccc2c1C(=O)N(C(=O)/C=C/c1cccc(Br)c1)C2=O | / | / | . | . | 16.9 | . | p97 confirm=18.5

From PubChem BioAssay
